Compounds with a hit are over-represented: about 3.1% of the library has one in this group of screens.
GPR7 antagonist: human neuropeptides B/W receptor 1 antagonism. P48145. GPR7-expressing cells, fluorescence antagonist assay. inhibition, % at 4.4 µM. 1.1% of 290,000 active. AID 1861; in the data active = inhibition above about 16%, passing the limit was not always enough;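 also: cells stimulated with the agonist NPW; 0% = agonist with vehicle and 100% = vehicle without agonist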
CHO parental Ca: counter-screen for OX1R antagonists: effect in parental CHO cells. inhibition, % at 5.6 µM. parental CHO-K1, ATP-induced calcium, Fluo-8 fluorescence. AID 463079. 0.63% of 330,000 active;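 active = inhibition above that plate's mean sample inhibition plus 3 SD, cut at about 26% in these data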;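 also: 0% = ATP-challenged DMSO wells and 100% = DMSO wells without ATP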
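Test system: untransfected parental CHO cell line; also added: ATP stimulus; dosing: 5.6 µM, single dose; signal: calcium-sensitive Fluo-8 fluorescence; measure: percent inhibition of ATP-evoked calcium rise, normalized to controls; benchmarks: low control ATP plus DMSO, high control DMSO only; replication: one well per compound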
OX1R antag-1: human HCRTR1 antagonism | CHO/OX1R cells, Fluo-8 calcium fluorescence, orexin A | inhibition, % at 5 µM | 0.43% of 330,000 active;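 active = inhibition above its plate's threshold, mean inhibition of all tested compounds on the plate plus 3 SD, cut at about 37% in these data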;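 also: 0% = orexin A challenge wells and 100% = SB-334867-A antagonist wells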
Target sequence (O43613 whole entry, looked up): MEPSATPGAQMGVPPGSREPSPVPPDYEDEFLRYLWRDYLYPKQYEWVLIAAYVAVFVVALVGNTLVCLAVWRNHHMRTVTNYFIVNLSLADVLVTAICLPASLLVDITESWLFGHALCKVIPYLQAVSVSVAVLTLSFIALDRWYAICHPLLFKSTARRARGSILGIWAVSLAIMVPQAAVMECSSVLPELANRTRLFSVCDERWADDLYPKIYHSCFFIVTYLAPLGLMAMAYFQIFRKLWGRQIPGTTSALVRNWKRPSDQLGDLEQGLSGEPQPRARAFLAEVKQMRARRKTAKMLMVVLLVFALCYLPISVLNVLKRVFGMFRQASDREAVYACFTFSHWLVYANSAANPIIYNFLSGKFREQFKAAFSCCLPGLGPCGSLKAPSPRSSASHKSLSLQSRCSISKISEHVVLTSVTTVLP
GalR3 antagonist: antagonists of human GalR3 | O60755 | HEK293 GalR3-CNG cAMP membrane potential fluorescence; galR3 body fused to GalR1 C-terminus | inhibition, % at 3 µM | 0.44% of 360,000 active | AID 651719;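 active = inhibition above the screen-wide average plus 3 SD, cut at about 13% in these data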;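 also: forskolin and galanin both at EC90 stimulate the cells; cAMP rise reported by CNG channel membrane potential dye signal; 0% = forskolin plus galanin with DMSO and 100% = forskolin alone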
Target sequence (O60755 1-299 limits assumed): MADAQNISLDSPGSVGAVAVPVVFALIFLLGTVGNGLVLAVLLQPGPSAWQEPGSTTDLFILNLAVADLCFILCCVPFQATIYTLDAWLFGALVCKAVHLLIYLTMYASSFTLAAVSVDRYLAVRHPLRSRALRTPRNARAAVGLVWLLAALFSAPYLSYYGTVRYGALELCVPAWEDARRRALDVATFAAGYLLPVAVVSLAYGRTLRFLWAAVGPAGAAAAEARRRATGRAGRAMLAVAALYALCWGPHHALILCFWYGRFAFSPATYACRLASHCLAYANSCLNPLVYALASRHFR
OX1R antag-2: OX1R (human) antagonism; OX1R-expressing cells, FRET antagonist read-out; 1.8% of 330,000 active; O43613; AID 485270; inhibition, % at 6.6 µM; in the data active = inhibition mostly above about 38%, no sharp cut-off; inactive = mostly below about 40%;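 also: 0% = agonist challenge alone and 100% = reference antagonist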
GPR7 antag cf: human GPR7 antagonism, confirmation assay; shares compounds with GPR7 antagonist; GPR7-expressing cells, calcium fluorescence antagonist mode; inhibition, % at 4.4 µM; 52% of 2,400 active; in the data active = inhibition above about 24%;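 also: stimulated with the GPR7 agonist NPW; 0% = agonist plus vehicle and 100% = vehicle alone without agonist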
MCHR1 antagonist: counter-screen for GPR7 antagonists: antagonists of human MCHR1; 62% of 2,400 active; shares compounds with GPR7 antagonist; AID 2148; inhibition, % at 4.4 µM; MCHR1-expressing cells, fluorescence antagonist assay; in the data active = inhibition above about 22%;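 also: 0% = vehicle with agonist and 100% = vehicle without agonist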
* hit, by the source's call; . = no result shown.

SMILES | GPR7 antagonist | CHO parental Ca | OX1R antag-1 | GalR3 antagonist | OX1R antag-2 | GPR7 antag cf | MCHR1 antagonist
O=C(N/N=C/c1ccncc1)c1ccccc1OCc1ccc(Br)cc1 | 31.3* | -27.6 | -21.4 | -11.8 | 18.1 | 25.3* | 42.7*
CCCCC(CC)C(=O)Nc1ccc(C#N)cc1 (configuration not stated) | 16.7 | -14.7 | -15.4 | -2.9 | 5.1 | . | .
COc1cccc(CN2CCN(Cc3cc4ccccc4[nH]3)CC2CCO)c1 (configuration not stated) | 67.4* | 2.7 | 12.2 | -4.4 | 4.6 | 78.6* | 80.9*
COC(=O)c1ccc(OCC(O)CN2C(=O)NC(C)(C)C2=O)cc1 (configuration not stated) | -15.1 | . | . | -4.5 | . | . | .
CCOc1ccc(S(=O)(=O)Nc2ccc(C(=O)N3CC(C)OC(C)C3)cc2)cc1 (configuration not stated) | . | 1.3 | 11.9 | -2.4 | 7.2 | . | .
O=C(Nc1ccccc1)Nc1ccc(Cl)c([N+](=O)[O-])c1 | 26.1* | 10.0 | 5.2 | -2.0 | 32.9 | 58.5* | 64.6*
NC(=O)c1ccc(NS(=O)(=O)c2ccc(S(=O)(=O)N3CCCC3)cc2)cc1 | . | . | . | -7.9 | . | . | .
COc1ccc(C(CNC(=O)c2ccc3c(c2)C(=O)N(CCC(C)C)C3=O)N2CCOCC2)cc1 (configuration not stated) | 29.0* | -33.6 | -25.4 | 0.0 | 9.0 | -2.0 | 12.2
N=c1c(C(=O)NC2CCCCC2)cc2c(=O)n3ccccc3nc2n1CC1CCCO1 (configuration not stated) | 21.1* | -6.3 | -13.0 | -7.8 | 60.3* | 27.1* | 18.7
CS/C(=C\[N+](=O)[O-])Nc1ccc(F)cc1 | 23.4* | -7.6 | -7.0 | 1.6 | 31.0 | -11.8 | 4.5
CC1ON=C(c2ccc(F)cc2)NC1=O (configuration not stated) | . | . | . | 0.0 | . | . | .
Cc1c(NC(=O)c2nn(C(C)C)c(=O)c3ccccc23)c(=O)n(-c2ccccc2)n1C | . | . | . | -2.3 | . | . | .
COc1ccccc1Cc1c(-c2ccccc2)nc2ccc(C)cn12 | . | . | . | -9.9 | . | . | .
Cc1ccc(S(=O)(=O)N2C[C@H]3C(=O)C[C@@H](c4ccccc4F)N(S(=O)(=O)c4ccc(C)cc4)[C@H]3C[C@H]2c2cccc3ccccc23)cc1 | . | . | . | -2.4 | . | . | .
COc1cc(NC(=O)[C@@H]2CCCN(S(=O)(=O)c3cccc4cccnc34)C2)cc(OC)c1OC | . | -21.5 | -27.2 | -3.0 | 34.8 | . | .
CC(C)C[C@H]1CN(CCCC[C@@H]2CNC(=O)C(=O)N2Cc2ccccc2)C(=O)C(=O)N1CC1CCCCC1 | . | . | . | -6.1 | . | . | .
Cc1cc(C)nc(/N=C(\N)Nc2ccc(-c3ccccc3)cc2)n1 | 64.9* | 24.3 | 2.0 | -6.8 | 14.9 | 65.5* | 80.8*
S=C(c1cn(CCOc2ccccc2)c2ccccc12)N1CCCC1 | 13.6 | -10.8 | 9.5 | -2.5 | 34.0 | . | .
COc1ccc(Cl)cc1C(=O)NC1CC(C)(C)NC(C)(C)C1 | . | . | . | 0.8 | . | . | .
COc1cc(CNC(=O)c2cc(-c3ccc(OC)cc3C)n[nH]2)cc(OC)c1 | . | . | . | 2.8 | . | . | .
CN(C)CCCNc1cc(C(C)(C)C)nc2c(-c3ccccc3)cnn12 | 67.1* | 27.4 | 8.4 | -6.6 | 4.3 | 66.2* | 67.2*
CN(C)CCCNc1nc(-c2ccccc2)nc2ccccc12 | -1.6 | -27.9 | -15.8 | -1.9 | 22.9 | . | .
Fc1ccc(Nc2nc(NCc3cccs3)nc3ccsc23)cc1 | . | . | . | -9.2 | . | . | .
Cc1cc(Oc2ccc(Br)cc2)nc(SCC(=O)c2ccccc2)n1 | 0.4 | -25.7 | -38.5 | -7.2 | 19.0 | . | .
O=C(c1ccc([N+](=O)[O-])o1)N1CCc2ccccc2C1 | 1.0 | 0.0 | -24.2 | -2.9 | 23.6 | . | .
SMILES | GPR7 antagonist | CHO parental Ca | OX1R antag-1 | GalR3 antagonist | OX1R antag-2 | GPR7 antag cf | MCHR1 antagonist
O=S(=O)(NC1CCCC1)c1ccc(S(=O)(=O)N2CCc3ccccc32)cc1 | 46.5* | 38.9* | -2.8 | -5.7 | 31.9 | 61.9* | 60.8*
COc1cccc(CNS(=O)(=O)c2cc(Br)ccc2Br)c1OC | . | . | . | -0.7 | . | . | .
CCN(CC)c1ncnc2c1ncn2[C@H]1CN(Cc2ccncc2)C[C@@H](CO)O1 | . | . | . | -6.8 | . | . | .
CCOC(=O)c1c(NC(=O)C2COc3ccccc3O2)sc2c1CC(C)(C)NC2(C)C (configuration not stated) | 23.5* | -11.3 | -21.7 | -7.7 | 7.0 | 31.8* | 37.8*
CCCCN(C)CCC(=O)Nc1ccc2c(c1)CCC2 | -0.8 | -3.5 | -43.2 | -3.6 | 10.7 | . | .
O=C(/C=C/c1ccc(Cl)cc1)Nc1ccc(CN2CCOCC2)cc1 | 27.9* | -16.6 | -10.2 | 0.1 | 25.3 | 36.4* | 55.4*
CC(C)(CO)NCc1c(OCc2ccc(Cl)cc2)ccc2ccccc12 | 31.5* | 1.2 | -7.8 | -12.1 | 4.5 | 26.8* | 14.9
COc1ccc(CC(=O)NCc2ccccc2F)cc1S(=O)(=O)N1CCOCC1 | . | . | . | -3.0 | . | . | .
C[C@@H]1C=CCCO[C@]12C(=O)N(CC1CC1)c1cccc(Br)c12 | . | . | . | -7.9 | . | . | .
CCCCc1c(-c2ccccc2OC)ncn1Cc1ccc(F)c(F)c1 | . | . | . | -3.6 | . | . | .
CCc1ccc(CN2CCC(n3nccc3NC(=O)c3ccccc3C)CC2)cc1 | 26.9* | -14.9 | -38.3 | -3.8 | 28.4 | 9.5 | 26.5*
C#CCN(C[C@H]1[C@H](OC(=O)Nc2c(C)noc2C)[C@H](OC(=O)Nc2c(C)noc2C)CN(C(=O)OC(C)C)N1C(=O)OC(C)C)S(=O)(=O)c1ccc(C)cc1 | . | . | . | -5.7 | . | . | .
COc1ccc(C/C(=N\OC(C)=O)c2ccc(OC)cc2)cc1 | 39.8* | 6.4 | -12.4 | . | 11.4 | 14.8 | 18.5
CCC(=O)Nc1cccc(NC(=O)CSc2nnnn2Cc2ccccc2)c1 | 22.6* | -32.8 | -28.7 | -4.2 | 23.8 | 12.1 | 14.0
CC(=O)c1ccc(NC(=O)C(C)N(C)CC(=O)Nc2ccc(N3CCOCC3)cc2)cc1 (configuration not stated) | 25.6* | -7.6 | -19.1 | -2.4 | 33.9 | 12.5 | -1.0
Oc1nc(Nc2cccc(Cl)c2)sc1/C=C1\C=Nc2ccccc21 | 4.5 | -7.3 | -11.6 | -9.6 | 67.2 | . | .
O=C(c1csc2c1CCCC2)N1CCN(c2ccccc2)CC1 | 34.6* | -16.2 | -19.1 | -1.4 | 11.0 | 23.5 | 12.4
CC(=O)c1ccc(NC(=O)Nc2cccc(Cl)c2)cc1 | 28.7* | 37.6* | 35.4 | -6.4 | 72.0* | 36.8* | 67.3*
COc1ccc(-n2c(=S)[nH]c3cc(C(=O)Nc4ccccc4OC)ccc3c2=O)c(OC)c1 | 30.8* | -12.2 | -9.2 | -13.5 | 8.2 | 24.0* | 46.1*
C[C@H](CO)N1C[C@H](C)[C@H](CN(C)C(=O)NC2CCCCC2)OCc2cnnn2CCCC1=O | . | . | . | -0.4 | . | . | .
O=[N+]([O-])c1ccc(NC(=S)NCCc2ccc(Cl)cc2)cc1 | 48.9* | 68.6* | 64.0* | -6.0 | 70.5* | 65.3* | 69.9*

Compound activity: PubChem BioAssay, The Scripps Research Institute Molecular Screening Center
